Data published in ChEMBL document CHEMBL1140279, “Synthesis and antimalarial evaluation of new N1-(7-chloro-4-quinolyl)-1,4-bis(3-aminopropyl)piperazine derivatives” (Bioorg Med Chem Lett, 2005).
pIC50: −log10 of the molar value.

test system: MRC5; test: Cytotoxic concentration of compound of compound […] MRC-5 cells (human diploid embryonic lung cell line); format: functional
In short: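 Cytotoxicity measured on MRC-5 human diploid embryonic lung cells with a colorimetric MTT assay, giving the CC50.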

| SMILES | CC50 |
| --- | --- |
| O=C(CCCO)N(CCCN1CCN(CCCNc2ccnc3cc(Cl)ccc23)CC1)CC1CC1 | 21 µM |
| NCCCN(CCCN1CCN(CCCNc2ccnc3cc(Cl)ccc23)CC1)CC1CC1 | > 32 µM |
| NCCC(=O)N(CCCN1CCN(CCCNc2ccnc3cc(Cl)ccc23)CC1)CC1CC1 | > 32 µM |
| CC(C)(C)OC(=O)NCCCN(CCCN1CCN(CCCNc2ccnc3cc(Cl)ccc23)CC1)CC1CC1 | 4 µM |
| O=C(O)CCC(=O)N(CCCN1CCN(CCCNc2ccnc3cc(Cl)ccc23)CC1)CC1CC1 | > 32 µM |
| CC(C)(C)OC(=O)NCCC(=O)N(CCCN1CCN(CCCNc2ccnc3cc(Cl)ccc23)CC1)CC1CC1 | 4 µM |
| N#CCCCCN(CCCN1CCN(CCCNc2ccnc3cc(Cl)ccc23)CC1)CC1CC1 | 4 µM |
| O=C(C1CC1)N(CCCN1CCN(CCCNc2ccnc3cc(Cl)ccc23)CC1)CC1CC1 | 13.5 µM |
| NC(=O)CCC(=O)N(CCCN1CCN(CCCNc2ccnc3cc(Cl)ccc23)CC1)CC1CC1 | > 32 µM |

test system: MRC5; test: Ratio of CC50/IC50 was determined; format: functional, Homo sapiens
In short: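 Selectivity index taken as the ratio of CC50 on MRC-5 human diploid embryonic lung cells (colorimetric MTT assay) to IC50 for growth inhibition of the chloroquine-resistant Plasmodium falciparum strain FcB1. The IC50s come from triplicate experiments and are reported with standard error.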

| SMILES | Ratio |
| --- | --- |
| O=C(CCCO)N(CCCN1CCN(CCCNc2ccnc3cc(Cl)ccc23)CC1)CC1CC1 | 122 |
| NCCCN(CCCN1CCN(CCCNc2ccnc3cc(Cl)ccc23)CC1)CC1CC1 | >210 |
| NCCC(=O)N(CCCN1CCN(CCCNc2ccnc3cc(Cl)ccc23)CC1)CC1CC1 | >80 |
| CC(C)(C)OC(=O)NCCCN(CCCN1CCN(CCCNc2ccnc3cc(Cl)ccc23)CC1)CC1CC1 | 317 |
| O=C(O)CCC(=O)N(CCCN1CCN(CCCNc2ccnc3cc(Cl)ccc23)CC1)CC1CC1 | >23 |
| CC(C)(C)OC(=O)NCCC(=O)N(CCCN1CCN(CCCNc2ccnc3cc(Cl)ccc23)CC1)CC1CC1 | 116 |
| N#CCCCCN(CCCN1CCN(CCCNc2ccnc3cc(Cl)ccc23)CC1)CC1CC1 | 404 |
| O=C(C1CC1)N(CCCN1CCN(CCCNc2ccnc3cc(Cl)ccc23)CC1)CC1CC1 | 2076 |

test system: Plasmodium falciparum; test: Antimalarial activity as growth inhibition of chloroquine-resistant Plasmodium falciparum FcB1; format: functional, organism-based
In short: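 Parasite growth inhibition assay on the chloroquine-resistant P. falciparum FcB1 strain. IC50 values are derived from triplicate experiments and reported with standard error.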

| SMILES | pIC50 |
| --- | --- |
| O=C(CCCO)N(CCCN1CCN(CCCNc2ccnc3cc(Cl)ccc23)CC1)CC1CC1 | 6.76 |
| NCCCN(CCCN1CCN(CCCNc2ccnc3cc(Cl)ccc23)CC1)CC1CC1 | 6.82 |
| CC(C)(C)OC(=O)NCCCN(CCCN1CCN(CCCNc2ccnc3cc(Cl)ccc23)CC1)CC1CC1 | 7.90 |
| CC(C)(C)OC(=O)NCCC(=O)N(CCCN1CCN(CCCNc2ccnc3cc(Cl)ccc23)CC1)CC1CC1 | 7.47 |
| N#CCCCCN(CCCN1CCN(CCCNc2ccnc3cc(Cl)ccc23)CC1)CC1CC1 | 8.00 |
| O=C(C1CC1)N(CCCN1CCN(CCCNc2ccnc3cc(Cl)ccc23)CC1)CC1CC1 | 8.19 |
| NC(=O)CCC(=O)N(CCCN1CCN(CCCNc2ccnc3cc(Cl)ccc23)CC1)CC1CC1 | > 6.00 |
